Sampled rows, rich in hits. Any-hit rate of the full collection: about 4.3%.
APP 5'UTR act – activates APP 5'UTR luciferase reporter; activation, % at 2 µM; 190,000 tested, 1% active; AID 1276; SH-SY5Y APP 5'UTR luciferase reporter, luminescence; zero percent = DMSO vehicle wells;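 active means activation above a set limit, based on mean plus 3 SD of controls, cut at about 140% in these data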
FLuc inh counter – inhibits firefly luciferase, flagging false hits in luciferase inhibition screens; P08659; AID 1006; inhibition, % at 10 µM; 200,000 tested, 1.5% active; ATPLite firefly luciferase biochemical luminescence, 10 min;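 active means inhibition above about 50% when tested at 10 µM, limit read from the data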
Target sequence (P08659 whole entry, looked up): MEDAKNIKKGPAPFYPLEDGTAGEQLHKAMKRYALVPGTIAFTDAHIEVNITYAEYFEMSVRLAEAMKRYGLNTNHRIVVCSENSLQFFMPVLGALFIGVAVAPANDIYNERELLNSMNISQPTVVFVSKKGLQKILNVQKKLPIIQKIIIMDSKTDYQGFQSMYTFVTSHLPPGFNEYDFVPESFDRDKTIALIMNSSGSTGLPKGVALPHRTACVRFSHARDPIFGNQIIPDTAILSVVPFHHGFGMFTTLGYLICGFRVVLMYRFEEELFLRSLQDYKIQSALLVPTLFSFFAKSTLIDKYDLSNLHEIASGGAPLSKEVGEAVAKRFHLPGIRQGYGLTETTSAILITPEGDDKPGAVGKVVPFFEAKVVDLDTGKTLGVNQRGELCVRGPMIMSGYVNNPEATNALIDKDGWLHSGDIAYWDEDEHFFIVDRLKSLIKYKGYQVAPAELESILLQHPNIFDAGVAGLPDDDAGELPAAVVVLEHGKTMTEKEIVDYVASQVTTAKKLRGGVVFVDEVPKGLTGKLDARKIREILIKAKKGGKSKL
FLuc act counter – affects firefly luciferase, flagging false hits in luciferase stimulation screens. P08659. ATPlite luciferase biochemical, luminescence, 10 min; 0 = ATP-free wells, 1 = DMSO control. activation factor at 10 µM. 200,000 tested, under 10 active;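 active means luciferase activation factor, scaled between plate controls, of at least 2 with compound at 10 µM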
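Assay system: Luciferase/luciferin detection reagent, cell-free biochemical luciferase assay / Read-out: luciferase activation / Benchmarks: No-ATP low control, compound-free enzyme-plus-ATP high control / Medium: PBS buffer for ATP / Detection: luminescence measurement of luciferase light output / Schedule: 10 min at ambient temperature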
NF-kB neuron act – compounds increasing NF-kB expression in human neuronal cells; NF-kB reporter expression; active compounds read high; 190,000 tested, 1.6% active; fold change at 12.5 µM; in the data active means fold change above about 3.3
STAT1 activator – activators of IFN-gamma induced STAT1 signaling. 200,000 tested, 2.6% active. AID 932. NIH 3T3 STAT1-luciferase reporter, luminescence; 100% = IFN-gamma alone, no compound. activation (% of control), % at 5.5 µM;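 active means activation above the screen-wide mean activation plus 3 SD, cut at about 130% in these data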
Hits are given with their value; - = inactive; . = no result given.

SMILES	APP 5'UTR act	FLuc inh counter	FLuc act counter	NF-kB neuron act	STAT1 activator
Cc1onc(-c2c(F)cccc2Cl)c1C(=O)OCn1nnc2ccccc2c1=O	-	-	-	5.6	-
Cc1c(Cl)cccc1NC(=O)c1ccc(-n2ccnc2)nc1	-	-	-	-	-
O=C(COC(=O)c1n[nH]c2ccccc12)Nc1ccccc1	-	-	-	-	133
O=C1/C(=C/c2cccnc2)CC/C1=C\c1cccnc1	-	-	-	-	-
Cc1ccc2oc(-c3ccco3)nc2c1	-	-	-	-	138
NC(=O)c1ccccc1N/C=C/C(=O)c1ccc(Cl)cc1Cl	174.1	95.8	-	5.89	-
O=C1ON=C(c2ccccc2)/C1=C/c1ccc(OS(=O)(=O)c2ccccc2)cc1	-	-	-	-	-
Cc1ccc(C(=O)n2c(N)nc3ccccc32)cc1	-	97	-	-	-
O=C(Nc1ccc(-c2nc3ccccc3s2)c(OC(=O)c2ccccc2)c1)c1ccccc1	208	-	-	-	-
O=C(N/N=C/C(Br)=C\c1ccccc1)c1n[nH]c2c1CCC2	-	-	-	8.3	129
O=[N+]([O-])c1ccccc1/C=N/NC1=NCCCCC1	-	-	-	-	133
CCOc1cccc(C(=O)Nc2nnc(-c3ccco3)s2)c1	-	-	-	3.3	-
O=C(NCc1ccccc1)c1cccc(NS(=O)(=O)c2cccc3cccnc23)c1	-	-	-	-	-
Cc1ccc(-c2cc(-c3ccccc3Cl)[nH]n2)c(O)c1	171	-	-	9.8	-
CCc1nnc(NC(=O)c2cccc(OC)c2)s1	-	-	-	-	137
O=C(Nc1ccc2nc(-c3cccnc3)[nH]c2c1)c1ccccc1F	-	-	-	-	-
C=CCOC(=O)/C(=C\c1cccc2ccccc12)NC(=O)c1ccccc1	-	-	-	-	136
CCOc1ccc(C(=O)Nc2nc3ccccc3[nH]2)cc1OCC	-	-	-	-	-
O=C(NNc1nc(=O)c2cccnc2s1)c1ccccc1O	-	-	-	-	-
O=C(CNC(=O)c1cccc(F)c1)N/N=C/C=C/c1ccccc1	-	-	-	-	-
COc1cc(O)cc2occ(-c3ccc(O)cc3)c(=O)c12	-	-	-	-	-
CCN(CC(=O)Nc1ccc(Cl)c(C(F)(F)F)c1)CC(=O)NC1CCS(=O)(=O)C1 (stereo not drawn)	-	-	-	-	-
Cc1ccc(-c2cc3ncc(C#N)c(N)n3n2)cc1	-	-	-	-	130
O=C(CN1CCN(Cc2ccccc2)CC1)N/N=C/c1c[nH]c2ccccc12	-	-	-	-	-
c1csc(-c2cn3ccc4ccccc4c3n2)c1	-	53	-	4.7	144
SMILES	APP 5'UTR act	FLuc inh counter	FLuc act counter	NF-kB neuron act	STAT1 activator
CCC(C)NC(=O)C(Sc1ccccc1)c1ccccc1 (stereo not drawn)	-	-	-	-	-
COc1ccc(-c2nnc(SC(C)C(=O)Nc3cccc(Cl)c3)o2)cc1 (stereo not drawn)	219	-	-	5.6	-
O=[N+]([O-])c1cccc(C2=NC(c3ccccc3)CO2)c1 (stereo not drawn)	-	-	-	-	-
N#Cc1cc2c(nc1SCC(=O)Nc1nccs1)CCCCC2	195	-	-	-	-
COc1cc(NC(=O)CC(C)C)ccc1NC(=O)c1ccco1	-	.	.	.	141
CCOc1cc(NS(=O)(=O)c2ccc(NC(C)=O)cc2)c(OCC)cc1NC(=O)c1cccs1	-	-	-	-	-
O=C(NCc1cccnc1)c1c(O)c2cccc3c2n(c1=O)CCC3	-	-	-	-	-
O=C(OCc1nc2ccccc2s1)c1ccc(Br)o1	-	-	-	-	-
Fc1ccc(OCc2nc(-c3cccs3)no2)cc1	-	-	-	-	140
COCCn1c(C)cc(C(=O)COC(=O)c2c(C)nn(Cc3ccccc3)c2C)c1C	-	-	-	-	-
COc1ccc(C(=O)Nc2ccc(/C(C)=N/NC(=O)c3ccccc3O)cc2)cc1OC	-	-	-	-	129.3
Cc1ccc(NC(=O)C2Cc3ccccc3C(=O)O2)cc1 (stereo not drawn)	-	-	-	-	135
O=C(c1cc(-c2cccs2)on1)N1CCN(c2ccccc2)CC1	-	-	-	-	-
CCN(CC)c1ccc(/C=N/NC(=O)c2ccc(Br)o2)cc1	-	-	-	4.3	138
COc1ccccc1N/C(=N/S(=O)(=O)c1ccc(C)cc1)c1ccc(Cl)cc1	-	-	-	-	-
CCOC(=O)C1=C(C)Nc2ccccc2N=C1NC(=O)c1ccc(Cl)c(S(=O)(=O)N2CCCC2)c1	-	-	-	-	-
Cc1ccc(OCCC(=O)OCC(=O)Nc2cc(S(=O)(=O)N(C)C)ccc2C)cc1	-	58	-	-	-
O=C1OC(c2ccc(Br)cc2)=N/C1=C\N1CCCCC1	-	-	-	-	138
Cc1nn(C(C)(C)C)c(N)c1-c1ccccc1	-	-	-	-	-
CC1=CC(=O)C=C(C)C1=NOc1ccccc1[N+](=O)[O-]	-	-	-	3.7	-
Cc1nn(CCOc2ccccc2)c(=O)n1-c1c(F)cccc1F	-	-	-	-	140
COCCN1C(=O)C(=O)/C(=C(/O)c2ccc(C)cc2)C1c1ccccn1 (stereo not drawn)	-	-	-	-	-
Cc1nn(-c2ccc(Cl)cc2)c(=O)c2ccccc12	-	-	-	-	-
O=C(COc1ccc2ccccc2c1)N/N=C/C1CC=CCC1 (stereo not drawn)	-	-	-	-	-
C(=C\c1ccccc1)/CSc1ccccn1	-	-	-	-	135.6
SMILES	APP 5'UTR act	FLuc inh counter	FLuc act counter	NF-kB neuron act	STAT1 activator
Cc1cccc(NC(=O)Nc2ccc([N+](=O)[O-])cc2)n1	-	-	-	-	133.9
COC(=O)c1cccc(CSc2nc3ccccc3[nH]2)c1	-	60	-	-	-
CC(C)c1ccc2oc(-c3ccc(NC(=O)c4ncn[nH]4)cc3)nc2c1	-	-	-	-	136
Cc1c(C(=O)N2CCN(c3ccc(F)cc3)CC2)sc2nc(-c3ccccc3)cn12	-	-	-	-	-
COc1ccc(-c2noc(-c3cccc(Cl)c3)n2)cc1OC	-	-	-	-	-
COc1ccc(-c2cnnc(N/N=C/c3ccc(O)cc3)n2)cc1	-	73	-	-	-
CCCCOc1ccc(-c2nnn(CC(=O)NCc3ccco3)n2)cc1	-	-	-	-	-
Fc1ccc(-n2nnc(-c3cnc4ccccc4c3)n2)cc1	-	74	-	-	-
O=C1/C(=C\c2ccco2)CCC/C1=C\c1ccco1	-	-	-	5.87	-
CSCCC(NC(=O)OC(C)(C)C)C(=O)Oc1ccc2c(=O)c(-c3ccc4c(c3)OCCO4)coc2c1 (stereo not drawn)	173	-	-	-	129
Cc1nn(Cc2c(F)c(F)c(F)c(F)c2F)c(C)c1NC(=O)c1cccc(COc2ccccc2Cl)c1	151.4	-	-	-	-
Cc1cccc(-c2noc(Cc3ccc(Cl)cc3)n2)c1	-	-	-	-	-
Oc1c(N=Nc2ccccn2)ccc2ccccc12	-	91	-	3.6	-
CC(=O)c1cccc(NS(=O)(=O)c2ccc(N/C=C\C(=O)c3ccc(F)cc3)cc2)c1	-	-	-	-	-
